Consider 4 compounds from ChEMBL document CHEMBL3632508, “Discovery of α-mangostin as a novel competitive inhibitor against mutant isocitrate dehydrogenase-1” (Bioorg Med Chem Lett, 2015).

In series [1] the target is Isocitrate dehydrogenase [NADP] cytoplasmic (Homo sapiens, UniProt O75874, R132H). Kind of series: Competitive inhibition of IDH1-R132H mutant (unknown origin) using a-ketoglutarate and NADPH as substrate by steady state kinetic analysis. The note with it: for pKi: read-out: Ki. The gist of the method: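 IDH1-R132H in buffer of 150 mM NaCl, 20 mM Tris–Cl pH 7.5, 10 mM MnCl₂, 150 μM β-NADPH, 0.03% (w/v) BSA; α-ketoglutarate varied to reach maximal activity; steady-state kinetic parameters fitted with an enzyme kinetics module.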

The nature of series [2]: Cytotoxicity against IDH1 expressing human MCF10A cells assessed as cell viability at 5 uM after 24 hrs by hemacytometer counting method. In kind it is cell-based. The conditions noted are these: mcf-10a. The gist of the method: (§1)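 Isogenic CRISPR-made IDH1 (+/+) and IDH1 (+/R132H) MCF10A cells seeded at 5.0 × 10⁴ per well, exposed to 5 μM compound, harvested at indicated times (24 h), viable cells counted by hemacytometer; mean ± standard deviation, Student t-test, n = 6.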

A short description of series [3]: Cytotoxicity against IDH1-R132H mutant expressing human MCF10A cells assessed as cell viability at 5 uM after 24 hrs by hemacytometer counting method. In kind it is cell-based. The note with it: mcf-10a. In a few lines: as §1
For series [4], the system named is Isocitrate dehydrogenase [NADP] cytoplasmic (Homo sapiens), O75874 [R132H]. Kind of series: Inhibition of IDH1-R132H mutant in human MCF10A cells assessed as decrease in histone H3 trimethylated lysine level (H3K4me3) at 5 uM incubated for 30 mins by Western blotting method. In kind it is cell-based. The note with it: MCF-10A. In a few lines: (§2)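 Isogenic IDH1 (+/R132H) MCF10A cells, compared with IDH1 (+/+) cells, given 5 μM compound; lysed in SDS buffer, protein by BCA, SDS-PAGE, PVDF transfer; probed overnight at 4 °C with H3K4me3, H3K9me3, H3K27me3, H3K36me3 or H3K79me3 antibodies, total H3 as reference; HRP secondary, ECL detection.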
(Immunoblotting shows a protein as a band on a membrane.)

Series [5] shares this test system. Kind of series: Inhibition of IDH1-R132H mutant in human MCF10A cells assessed as decrease in 5-methylcytosine level at 5 uM incubated for 24 hrs by DAPI staining based fluorescence microscopy. In kind it is cell-based. The note with it: MCF-10A. The gist of the method:
(§3)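 Isogenic IDH1 (+/+) and (+/R132H) MCF10A cells on coverslips (5 × 10⁴ per well), 16 h at 37 °C, then 5 μM compound for 24 h; fixed in 4% paraformaldehyde, blocked, stained overnight with anti-5mC, 5hmC or 5fC antibodies; FITC secondary with DAPI, imaged by fluorescence microscopy.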

Series [6] has the same test system. Kind of series: Inhibition of IDH1-R132H mutant in human MCF10A cells assessed as decrease in histone H3 trimethylated lysine level (H3K9me3) at 5 uM incubated for 30 mins by Western blotting method. The note with it: MCF-10A. In kind it is cell-based. The gist of the method:
as §2

The test system is the same in series [7]. Briefly: Inhibition of IDH1-R132H mutant in human MCF10A cells assessed as decrease in histone H3 trimethylated lysine level (H3K27me3) at 5 uM incubated for 30 mins by Western blotting method. In kind it is cell-based. The conditions noted are these: MCF-10A. In a few lines: as §2
For series [8] the test system is unchanged. Kind of series: Inhibition of IDH1-R132H mutant in human MCF10A cells assessed as decrease in histone H3 trimethylated lysine level (H3K36me3) at 5 uM incubated for 30 mins by Western blotting method. In kind it is cell-based. The conditions noted are these: MCF-10A. The gist of the method: as §2
For series [9] the test system is unchanged. Briefly: Inhibition of IDH1-R132H mutant in human MCF10A cells assessed as decrease in histone H3 trimethylated lysine level (H3K79me3) at 5 uM incubated for 30 mins by Western blotting method. In kind it is cell-based. The note with it: MCF-10A. The gist of the method: as §2
Series [10] shares this test system. Kind of series: Inhibition of IDH1-R132H mutant in human MCF10A cells assessed as increase in 5-hmC level at 5 uM incubated for 24 hrs by DAPI staining based fluorescence microscopy. In kind it is cell-based. The conditions noted are these: MCF-10A. In a few lines: as §3
Series [11] shares this test system. Kind of series: Inhibition of IDH1-R132H mutant in human MCF10A cells assessed as increase in 5-fC level at 5 uM incubated for 24 hrs by DAPI staining based fluorescence microscopy. In kind it is cell-based. The conditions noted are these: MCF-10A. In a few lines: as §3

pKi: −log10 of the molar value. Active and inactive are the calls of the source. The rule behind the calls is not given here.

Isocitrate dehydrogenase [NADP] cytoplasmic, sequence (O75874 2-414 R132H limits assumed): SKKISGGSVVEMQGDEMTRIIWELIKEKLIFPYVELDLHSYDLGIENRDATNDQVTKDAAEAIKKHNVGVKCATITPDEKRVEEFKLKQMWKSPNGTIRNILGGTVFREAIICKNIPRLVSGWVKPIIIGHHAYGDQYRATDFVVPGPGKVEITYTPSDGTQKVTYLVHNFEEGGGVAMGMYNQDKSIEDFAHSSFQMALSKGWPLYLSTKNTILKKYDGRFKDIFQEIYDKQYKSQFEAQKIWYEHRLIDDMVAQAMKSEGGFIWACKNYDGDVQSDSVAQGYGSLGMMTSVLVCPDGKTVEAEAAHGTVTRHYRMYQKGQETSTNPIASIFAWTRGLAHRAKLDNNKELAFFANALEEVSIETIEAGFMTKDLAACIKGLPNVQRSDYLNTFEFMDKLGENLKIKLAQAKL
Isocitrate dehydrogenase [NADP] cytoplasmic (Homo sapiens), O75874 [R132H], sequence (O75874 whole entry R132H): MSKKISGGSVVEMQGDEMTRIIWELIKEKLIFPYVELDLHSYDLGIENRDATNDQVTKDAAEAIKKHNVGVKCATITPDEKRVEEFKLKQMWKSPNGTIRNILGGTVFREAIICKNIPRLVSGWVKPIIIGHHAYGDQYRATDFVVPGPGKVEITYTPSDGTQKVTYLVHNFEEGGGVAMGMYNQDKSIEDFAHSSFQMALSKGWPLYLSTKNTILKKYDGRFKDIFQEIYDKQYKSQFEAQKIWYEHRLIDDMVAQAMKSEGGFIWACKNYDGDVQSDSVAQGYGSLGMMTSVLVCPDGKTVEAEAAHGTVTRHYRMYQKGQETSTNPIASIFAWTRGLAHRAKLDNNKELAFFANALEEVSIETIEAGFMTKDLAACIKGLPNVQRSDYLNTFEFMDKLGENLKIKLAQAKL

For orientation: pKi means the Ki on a negative log10 scale, so that one unit is a factor of ten. On to `COc1c(O)cc2oc3cc(O)c(CC=C(C)C)c(O)c3c(=O)c2c1CC=C(C)C` [MANGOSTIN], for which, in series [1], the pKi is 5.55. In addition, the Activity result in series [2] and in series [3] was “Non-toxic” throughout. Further, the inhibition result in [4], in series [5], in [6], in series [7], in [8] and in [9] was “Active” each time. The inhibition result in series [10] and in [11] was “Active” throughout.

Take `CCN(CC)C(=O)Oc1cc2oc3cc(O)c(CC=C(C)C)c(O)c3c(=O)c2c(CC=C(C)C)c1OC`: in series [1], the Ki entry is “Not Active”.

With `CCN(CC)C(=O)Oc1cc2oc3cc(O)c(OC)c(CC=C(C)C)c3c(=O)c2c(O)c1CC=C(C)C`, the Ki entry in series [1] is reported as “Not Active”.

For the compound `COc1cc2oc3cc(O)c(OC)c(CC=C(C)C)c3c(=O)c2c(O)c1CC=C(C)C`, the pKi in [1] was 4.92.
